This is an account of results in ChEMBL document CHEMBL2412972, “Design, synthesis and biological evaluation of novel triaryl (Z)-olefins as tamoxifen analogues” (Bioorg Med Chem Lett, 2013).

The subject of assay [1] is MCF7. Nature of the assay: Induction of apoptosis in human MCF7 cells assessed as caspase 3/7 activation after 72 hrs by luminescence assay. The format is functional, cell-based. In a few lines: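 MCF-7 cells were plated at 1×10^4 per well, incubated for 24 h, then treated for 72 h. Caspase-3/7 activity was measured with a Caspase-Glo luminogenic DEVD substrate, and luminescence was reported as relative light units. Compared with DMSO vehicle; mean ± SD, n = 6.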

For assay [2], the system named is MCF7. As to the kind of experiment: Antiproliferative activity against human MCF7 cells at 5 uM after 72 hrs by MTT assay in presence of estradiol. Format: functional, cell-based. In a few lines:
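MCF-7 cells (ATCC) were maintained in DMEM/F-12 with 10% FBS at 37 °C and 5% CO2. They were seeded for 24 h, then treated with 5 µM test agent for 72 h in 5% FBS medium, with and without estradiol. Read-out was MTT absorbance at 570 nm, expressed as percent of control wells. Two experiments, each with six replicates; mean ± SD.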

The subject of assay [3] is MDA-MB-231. Nature of the assay: Ratio of tamoxifen IC50 to compound IC50 for human MDA-MB-231 cells after 72 hrs by MTT assay. Format: functional. A general note: Formazan colour is commonly taken as a measure of viable cells.
Assay [4] deals with MCF7. As to the kind of experiment: Ratio of tamoxifen IC50 to compound IC50 for human MCF7 cells after 72 hrs by MTT assay. The format is functional.
Assay [5] concerns MDA-MB-231. Nature of the assay: Antiproliferative activity against human MDA-MB-231 cells after 72 hrs by MTT assay. The format is functional, cell-based. To be noted: MDA-MB-231, 72 h. In a few lines:
(§1)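 Cells were seeded in 96-well plates for 24 h, then exposed to a range of concentrations for 72 h in DMEM/F-12 with 5% FBS. DMSO vehicle controls were matched. MTT was added at 0.5 mg/ml for 2 h at 37 °C, solubilized in DMSO, and read at 570 nm. IC50 is the concentration giving 50% cell death relative to DMSO control. Mean ± SD, n = 6.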

The subject of assay [6] is MCF7. Nature of the assay: Antiproliferative activity against human MCF7 cells after 72 hrs by MTT assay. The format is functional, cell-based. The conditions noted are these: MCF7, 72 h. In outline: as §1

The source made the active and inactive calls. No cut-off for these calls is given here.

As a reminder, the IC50 is the point on the concentration scale where inhibition reaches its midpoint. A high value points to weaker potency in that assay. Consider `C/C(=C(\c1ccccc1)c1ccc(OCCN2CCNCC2)cc1)c1ccc(F)cc1`, for which the result with MCF7 [1] and in the assay on MCF7 [2] was Active. In addition, the “Ratio IC50” value in the assay with MDA-MB-231 [3] and in the assay with MCF7 [4] was 2 in each case. The IC50 with MDA-MB-231 [5] was 13 µM; in the assay on MCF7 [6] it was 5.58 µM.

As to `C/C(=C(\c1ccccc1)c1ccc(OCCN2CCCCC2)cc1)c1ccccc1`, the IC50 in the assay on MDA-MB-231 [5] worked out at 73.5 µM; with MCF7 [6] it was 55.5 µM.

In the case of `C/C(=C(\c1ccccc1)c1ccc(OCCN2CCN(C)CC2)cc1)c1ccccc1`, the result with MCF7 [1] and with MCF7 [2] was Active. The “Ratio IC50” value in the assay on MDA-MB-231 [3] and in the assay on MCF7 [4] was 2 throughout. The IC50 was found to be 10.5 µM with MDA-MB-231 [5] and 6.75 µM in the assay with MCF7 [6].

For `C/C(=C(\c1ccccc1)c1ccc(OCCN2CCN(C)CC2)cc1)c1ccc(F)cc1`, the IC50 in the assay on MDA-MB-231 [5] was > 100 µM; in the assay with MCF7 [6], 86.3 µM.

As to `C/C(=C(\c1ccccc1)c1ccc(OCCN2CCCCC2)cc1)c1ccc(F)cc1`, the IC50 in the assay with MDA-MB-231 [5] amounted to 43 µM; in the assay on MCF7 [6], 16.6 µM.

For `CC/C(=C(\c1ccccc1)c1ccc(OCCN(C)C)cc1)c1ccccc1` [TAMOXIFEN], the IC50 in the assay with MDA-MB-231 [5] was determined as 64.8 µM; in the assay on MCF7 [6] it was 28 µM.

For `C/C(=C(\c1ccccc1)c1ccc(OCCN2CCNCC2)cc1)c1ccccc1`, the IC50 in the assay on MDA-MB-231 [5] and in the assay on MCF7 [6] was > 100 µM in each case.
